{"source": "ChEMBL document CHEMBL1124042", "about": "“Synthesis and potential antipsychotic activity of 1H-imidazo[1,2-c]pyrazolo[3,4-e]pyrimidines” (J Med Chem, 1988)", "key": {"[1]": {"system": "Rattus norvegicus", "assay": "Inhibition of self-stimulation in rats after the compound administered through perorally", "format": "functional", "conditions": "po", "procedure,_shortened": "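Suppression of high base line self-stimulation in rats after oral dosing. Read-out is ED50 in mg/kg.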"}, "[2]": {"system": "Mus musculus", "assay": "Inhibition of locomotor activity in mouse after intraperitoneal administration", "format": "functional", "conditions": "Mus musculus, ip; read-out: ED50"}, "[3]": {"biological_target": "D(2) dopamine receptor (Rattus norvegicus, UniProt P61169)", "sequence (P61169 whole entry)": "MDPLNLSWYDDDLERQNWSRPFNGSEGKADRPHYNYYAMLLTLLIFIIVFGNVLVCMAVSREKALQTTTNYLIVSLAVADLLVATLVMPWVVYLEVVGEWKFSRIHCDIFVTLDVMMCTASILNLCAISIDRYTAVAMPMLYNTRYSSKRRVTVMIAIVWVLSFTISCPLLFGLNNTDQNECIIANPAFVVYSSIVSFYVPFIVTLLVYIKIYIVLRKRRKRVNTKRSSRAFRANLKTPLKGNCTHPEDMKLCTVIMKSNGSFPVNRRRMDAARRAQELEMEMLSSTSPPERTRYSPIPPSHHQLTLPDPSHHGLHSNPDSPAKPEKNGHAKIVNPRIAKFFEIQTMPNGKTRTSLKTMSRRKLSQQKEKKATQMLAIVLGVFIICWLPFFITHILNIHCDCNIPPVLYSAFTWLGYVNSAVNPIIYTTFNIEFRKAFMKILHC", "assay": "Displacement of [3H]haloperidol from Dopamine receptor D2 in rat brain", "format": "tissue-based"}, "[4]": {"system": "Rattus norvegicus", "assay": "Inhibition of locomotion in rats after the compound administered through perorally", "format": "functional", "conditions": "po", "procedure,_shortened": "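Oral dosing in rats, with spontaneous locomotor activity scored alongside ataxia. ED50 reported ± SEM.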"}, "[5]": {"system": "Rattus norvegicus", "assay": "Inhibition of Sidman avoidance in rats after peroral administration", "format": "functional", "conditions": "po", "procedure,_shortened": "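Continuous (Sidman) avoidance responding in rats with oral dosing. At least three doses per drug, four animals per dose. ED50 reported ± SEM.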"}, "[6]": {"system": "Monkey", "assay": "Inhibition of Sidman avoidance in squirrel monkeys after the compound administered through perorally", "format": "functional", "conditions": "in Saimiri, po", "procedure,_shortened": "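Oral dosing in squirrel monkeys trained on continuous (Sidman) avoidance responding. ED50 reported ± SEM.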"}, "[7]": {"biological_target": "Muscarinic acetylcholine receptor", "assay": "Displacement of [3H]quinuclidinyl benzilate(QNB) from Muscarinic acetylcholine receptor in rat brain", "format": "tissue-based", "procedure,_shortened": "(§1)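 Rat brain radioligand displacement binding. IC50 values (μM) were derived by nonlinear regression from four or five concentrations of compound.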"}, "[8]": {"biological_target": "T1, Adrenergic receptor alpha-1 (Rattus norvegicus, UniProt P15823+P23944+P43140)", "T1 sequence (P15823 whole entry)": "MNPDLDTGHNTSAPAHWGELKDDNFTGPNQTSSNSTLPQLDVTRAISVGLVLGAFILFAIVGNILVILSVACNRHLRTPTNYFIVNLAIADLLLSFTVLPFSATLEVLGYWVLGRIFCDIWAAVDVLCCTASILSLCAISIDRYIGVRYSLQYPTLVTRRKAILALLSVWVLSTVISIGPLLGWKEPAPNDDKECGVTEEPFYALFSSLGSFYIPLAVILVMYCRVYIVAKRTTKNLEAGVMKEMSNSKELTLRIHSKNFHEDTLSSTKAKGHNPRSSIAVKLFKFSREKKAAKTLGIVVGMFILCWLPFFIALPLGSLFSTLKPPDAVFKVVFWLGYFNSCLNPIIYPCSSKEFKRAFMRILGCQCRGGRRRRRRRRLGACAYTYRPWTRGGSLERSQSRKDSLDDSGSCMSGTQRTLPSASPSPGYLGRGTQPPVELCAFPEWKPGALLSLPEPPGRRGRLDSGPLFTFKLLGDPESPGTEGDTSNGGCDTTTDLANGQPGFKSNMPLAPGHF", "T1 sequence (P23944 whole entry)": "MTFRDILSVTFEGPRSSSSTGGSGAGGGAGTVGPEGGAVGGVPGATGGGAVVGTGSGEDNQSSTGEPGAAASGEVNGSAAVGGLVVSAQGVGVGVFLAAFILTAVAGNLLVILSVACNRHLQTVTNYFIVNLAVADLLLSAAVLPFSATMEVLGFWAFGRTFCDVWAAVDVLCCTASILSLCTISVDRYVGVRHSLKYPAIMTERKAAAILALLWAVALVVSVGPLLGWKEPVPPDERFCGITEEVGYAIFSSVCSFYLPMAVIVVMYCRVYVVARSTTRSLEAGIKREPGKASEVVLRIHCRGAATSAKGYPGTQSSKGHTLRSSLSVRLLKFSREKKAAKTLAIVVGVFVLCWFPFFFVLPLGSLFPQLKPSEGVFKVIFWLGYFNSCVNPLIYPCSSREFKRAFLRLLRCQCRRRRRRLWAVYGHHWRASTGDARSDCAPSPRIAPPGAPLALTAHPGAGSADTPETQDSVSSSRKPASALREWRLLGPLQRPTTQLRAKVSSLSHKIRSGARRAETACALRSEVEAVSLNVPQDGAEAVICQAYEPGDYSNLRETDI", "T1 sequence (P43140 whole entry)": "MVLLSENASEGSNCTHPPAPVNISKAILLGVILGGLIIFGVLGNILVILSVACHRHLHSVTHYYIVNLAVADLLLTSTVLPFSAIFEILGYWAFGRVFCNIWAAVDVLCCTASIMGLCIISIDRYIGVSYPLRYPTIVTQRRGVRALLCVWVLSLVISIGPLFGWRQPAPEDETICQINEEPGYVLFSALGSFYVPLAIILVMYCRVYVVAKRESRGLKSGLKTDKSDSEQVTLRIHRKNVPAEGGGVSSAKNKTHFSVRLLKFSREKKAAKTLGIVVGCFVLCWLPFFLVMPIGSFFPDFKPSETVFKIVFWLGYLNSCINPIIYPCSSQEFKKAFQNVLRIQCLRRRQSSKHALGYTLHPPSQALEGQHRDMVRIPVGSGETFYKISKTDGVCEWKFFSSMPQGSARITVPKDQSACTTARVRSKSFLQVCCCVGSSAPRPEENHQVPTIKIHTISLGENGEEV", "assay": "Displacement of [3H]WB-4101 from alpha-1 adrenergic receptor in rat brain", "format": "tissue-based", "procedure,_shortened": "as §1"}, "[9]": {"biological_target": "T2, Adenosine receptor A1 (Rattus norvegicus, UniProt P25099)", "T2 sequence (P25099 whole entry)": "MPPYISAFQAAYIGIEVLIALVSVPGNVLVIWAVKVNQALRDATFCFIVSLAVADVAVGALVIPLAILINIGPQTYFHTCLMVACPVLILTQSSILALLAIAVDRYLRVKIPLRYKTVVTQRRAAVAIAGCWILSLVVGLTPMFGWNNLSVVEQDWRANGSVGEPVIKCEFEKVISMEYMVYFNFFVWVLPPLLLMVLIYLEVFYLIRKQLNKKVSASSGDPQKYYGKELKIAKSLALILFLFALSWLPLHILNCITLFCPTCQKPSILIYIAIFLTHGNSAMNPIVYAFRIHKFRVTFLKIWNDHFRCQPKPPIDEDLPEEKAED", "assay": "Displacement of [3H]CHA (N6-Cyclohexyl adenosine) from adenosine A1 receptor in rat brain", "format": "tissue-based", "procedure,_shortened": "as §1"}, "[10]": {"assay": "Displacement of [3H]flunitrazepam from GABA-A benzodiazepine receptor of rat brain", "procedure,_shortened": "as §1"}, "[11]": {"system": "Mus musculus", "assay": "Inhibition of induction of ataxia in mouse after intraperitoneal administration", "format": "functional", "conditions": "ip"}, "[12]": {"biological_target": "Voltage-gated L-type calcium channel (Rattus norvegicus, UniProt P22002+Q02485+P27732)", "assay": "Displacement of [3H]nitrendipine from L-type [Ca2+] channel of rat brain", "format": "tissue-based"}}}
{"compound": "CCC1CN2C(C)=Nc3c(C)nn(C)c3C2=N1", "note": "(configuration not stated)", "values": [{"measurement": "ED50", "setting": "[1]", "value": 10.8, "unit": "mg/kg"}, {"measurement": "ED50", "setting": "[2]", "value": 23.7, "unit": "mg/kg"}, {"measurement": "IC50", "setting": "[3]", "value": "> 10", "unit": "µM"}, {"measurement": "ED50", "setting": "[4]", "value": 15.5, "unit": "mg/kg"}, {"measurement": "ED50", "setting": "[5]", "value": 19.2, "unit": "mg/kg"}, {"measurement": "ED50", "setting": "[6]", "value": 7.25, "unit": "mg/kg"}, {"measurement": "IC50", "setting": "[7]", "value": "> 10", "unit": "µM"}, {"measurement": "IC50", "setting": "[8]", "value": "> 10", "unit": "µM"}, {"measurement": "IC50", "setting": "[9]", "value": "> 10", "unit": "µM"}, {"measurement": "IC50", "setting": "[10]", "value": "> 1", "unit": "µM"}, {"measurement": "ED50", "setting": "[11]", "value": "> 100", "unit": "mg/kg"}, {"measurement": "IC50", "setting": "[12]", "value": "> 10", "unit": "µM"}]}
